The values that follow come from ChEMBL document CHEMBL3526050, “Elucidation of the metabolic pathways and the resulting multiple metabolites of almorexant, a dual orexin receptor antagonist, in humans” (Drug Metab Dispos, 2013).

Several values for one entry are separate records, joined by “and”; a condition that tells them apart may be missing. Equal values may be shown once.

Holding throughout (details): in vivo
Series [1] relates to Homo sapiens. Description: Drug level in healthy human treated with [14C]almorexant at 200 mg, po dosed as single dose relative to almorexant. The class given is ADME, organism-based. A digest of the protocol: (§1)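 Plasma from 6 subjects given one 200 mg oral 14C dose, pooled over at least 2 time points and acetonitrile-precipitated. Radio-LC-MS/MS used a C18 column with ammonium formate pH 4.0/acetonitrile gradient and 0.15-min fractions scintillation-counted. Peak radioactivity converted to ng-equivalents/mL to give AUC0-t. Co-eluting metabolites grouped and expressed relative to parent AUC and to total radioactivity.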

Another series concerns Plasma. Nature of the series: Drug level in plasma of healthy human treated with [14C]almorexant at 200 mg, po dosed as single dose. In kind it is ADME, organism-based. A digest of the protocol: as §1
In series [2] the test system is Homo sapiens. Description: Drug level in healthy human treated with [14C]almorexant at 200 mg, po dosed as single dose relative to total radioactivity. In kind it is ADME, organism-based. A digest of the protocol: as §1
Series [3] deals with Homo sapiens. Description: Tlast in healthy human treated with [14C]almorexant at 200 mg, po dosed as single dose. The class given is ADME, organism-based. A digest of the protocol:
as §1

Series [4] in a line: Tmax in healthy human at 200 mg, po dosed as single dose. The class given is ADME, organism-based. A digest of the protocol:
(§2)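 Plasma parent and metabolites M3, M5, M6, M8 after one 200 mg oral 14C dose in 6 fasted male subjects, sampled 0.17–240 h. Validated LC-MS/MS with penta-deuterated internal standards and positive ESI. Low range 0.4/1.0–100 ng/mL using supported liquid extraction, high range 50–1000 ng/mL using protein precipitation. Noncompartmental analysis, geometric means (95% CI), Tmax median (range).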

Series [5] relates to Homo sapiens. Description: AUC (0 to t) in healthy human treated with [14C]almorexant at 200 mg, po dosed as single dose. The class given is ADME, organism-based, Plasma. A digest of the protocol:
as §1

Series [6] is described as follows: Drug level in feces of healthy human treated with [14C]almorexant at 200 mg, po dosed as single dose. In kind it is ADME, organism-based. A digest of the protocol:
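Feces pooled by weight across 6 subjects (0–48 to 192–332 h) and extracted three times with acetonitrile, then dried and reconstituted. Analyzed by radio-LC-MS/MS with a methanol/acetonitrile gradient and scintillation-counted fractions. Procedural recovery was 73.0%. Reported as percent of administered radioactive dose.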

The subject of series [7] is Homo sapiens. Description: AUC (0 to infinity) in healthy human treated with [14C]almorexant at 200 mg, po dosed as single dose. The class given is ADME, organism-based, Plasma. Also on record: dose 200 mg, route oral, time infinity.
The subject of series [8] is Homo sapiens. Description: Cmax in healthy human treated with [14C]almorexant at 200 mg, po dosed as single dose. In kind it is ADME, organism-based. Further details: dose 200 mg, route oral.
The subject of series [9] is Homo sapiens. Description: Half life in healthy human treated with [14C]almorexant at 200 mg, po dosed as single dose. The class given is ADME, organism-based. A digest of the protocol: as §2
The test system of series [10] is Homo sapiens. Nature of the series: Tmax in healthy human treated with [14C]almorexant at 200 mg, po dosed as single dose. In kind it is ADME, organism-based. A digest of the protocol: as §2

Usually Tmax stands for the time at which the peak concentration occurs. For the molecule `COc1cc2c(cc1OC)[C@H](CC(O)c1ccc(C(F)(F)F)cc1)N([C@@H](C(N)=O)c1ccccc1)CC2` (stereo partly specified), the Drug uptake in the series on Homo sapiens [1] was found to be 28.1%; with Homo sapiens [2], 0.03%. Further, the Drug metabolism entry in the series on Plasma is “metabolite_detected”. In the series with Homo sapiens [3], this molecule came in with a Tlast of 1.6 h. Further, in [4], the time of peak concentration (Tmax) worked out at 1.6 h. In the series with Homo sapiens [5], this molecule registered an AUCt of 17.2 ng.Eq.hr/ml.

Broadly, the AUC is the area under the concentration-time curve, a measure of exposure. A low value points to less exposure. As a reminder, the Cmax is the maximum level reached in the sampled fluid or tissue. For the molecule `CNC(=O)[C@@H](c1ccccc1)[n+]1ccc2cc(OC)c(OC)cc2c1CCc1ccc(C(F)(F)F)cc1`, the Drug metabolism entry (in the series with Plasma; in series [6]) was “metabolite_detected” each time. The molecule also showed an AUC in the series with Homo sapiens [7] of 282 ng·h/mL. Further, in the series with Homo sapiens [8], the Cmax was 80.4 ng/mL. In the series on Homo sapiens [9], the t1/2 was determined as 26.3 h. For the same molecule, in the series on Homo sapiens [10], the Tmax worked out at 0.9 h.

For the molecule `COc1cc2cc[n+]([C@@H](C(N)=O)c3ccccc3)c(CCc3ccc(C(F)(F)F)cc3)c2cc1OC`, the Drug metabolism result (with Plasma; in series [6]) was “metabolite_detected” throughout.

In the case of `COc1cc2c(cc1OC)[C@H](CCc1ccc(C(F)(F)F)cc1)NCC2`, the Drug uptake was 541% in the series with Homo sapiens [1] and 0.61% in the series on Homo sapiens [2]. For the same molecule, the Drug metabolism result with Plasma was “metabolite_detected”. In the series on Homo sapiens [7], the AUC was found to be 1039 ng·h/mL. Besides, the Cmax in the series on Homo sapiens [8] is 99.4 ng/ml and 49 ng.Eq/ml. In the series with Homo sapiens [3], this molecule came in with a Tlast of 11 h. Besides, the t1/2 in the series on Homo sapiens [9] was determined as 10.4 h. In the series on Homo sapiens [10], the Tmax was 1.5 h. The AUCt with Homo sapiens [5] was found to be 331 ng.Eq.hr/ml.

`COc1cc2c(cc1O)[C@H](CCc1ccc(C(F)(F)F)cc1)NCC2`: the Drug metabolism entry with Plasma was “metabolite_detected”.

As to `COc1cc2ccnc(CCc3ccc(C(F)(F)F)cc3)c2cc1OC`, the Drug metabolism entry in the series with Plasma is listed as “metabolite_detected”.

Take `COc1cc2c(cc1OC)[C@H](CC(O)c1ccc(C(F)(F)F)cc1)NCC2` (stereo partly specified): the Drug metabolism result in the series on Plasma is listed as “metabolite_detected”.
